According to ChEMBL document CHEMBL4014261, “Design, Synthesis, and Antimicrobial Evaluation of a Novel Bone-Targeting Bisphosphonate-Ciprofloxacin Conjugate for the Treatment of Osteomyelitis Biofilms” (J Med Chem, 2017):
In brackets after ≈: the same amount, converted by molar mass. Activity calls are given as the source filed them. The calls are words filed in the database; no cut-off is given here.

How the values were obtained:
[1] = tested on: Staphylococcus aureus; test: Antibacterial activity against methicillin-sensitive Staphylococcus aureus isolate 4 planktonic cells after 24 hrs by microdilution assay; assay type: functional; details: isolate 4, 24 h
Outline: (§1)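 Planktonic cells at 1 × 10^5 CFU/mL were exposed to compound, and A580 was read at 0 h and after 24 h at 37 °C with shaking. Controls were medium plus microbes, with 1% (v/v) DMSO where the solvent was used. Relative cell number was calculated against the control. Results were confirmed by subculture in fresh medium (48 h, 37 °C) and plating. Conjugate concentrations were expressed as parent-antibiotic equivalents.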

[2] = tested on: Staphylococcus aureus; test: Antibacterial activity against methicillin-sensitive Staphylococcus aureus isolate 5 planktonic cells after 24 hrs by microdilution assay; assay type: functional; details: isolate 5, 24 h; outline: as §1
[3] = tested on: Staphylococcus aureus; test: Antibacterial activity against methicillin-sensitive Staphylococcus aureus isolate 1 planktonic cells at 5 mg after 24 hrs by disc diffusion test; set-up: dose or concentration left out as unconfirmed; details: isolate 1, 24 h, read-out: DIZ
[4] = tested on: Staphylococcus aureus; test: Antibiofilm activity against Staphylococcus aureus ATCC 6538 assessed as CFU counts at 100 ug/mL pretreated with HA for 24 hrs followed by organism inoculation measured after 24 hrs (reference value: 8.1 x 10^10CFU); assay type: functional
Outline: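 HA discs were soaked 24 h at 37 °C in 2 mL compound solution, with DMSO or phosphate-buffer controls, then rinsed 3× with sterile water. Discs were inoculated with 2 mL of 0.5 McFarland S. aureus ATCC 6538 for biofilm formation. Biofilm CFU were counted after 24 h growth.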

[5] = tested on: Staphylococcus aureus; test: Antibacterial activity against methicillin-sensitive Staphylococcus aureus isolate 5 planktonic cells at 5 mg after 24 hrs by disc diffusion test; set-up: dose or concentration left out as unconfirmed; details: isolate 5, 24 h, read-out: DIZ
[6] = tested on: Staphylococcus aureus; test: Bactericidal activity against Staphylococcus aureus ATCC 6538 biofilm using hydroxyapatite as substrate assessed as reduction in colony forming units after 24 hrs; assay type: functional
Outline: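 Biofilms were started from a 1 McFarland suspension, allowed to adhere 4 h at 37 °C on HA discs or polystyrene well bottoms, then rinsed. They were exposed 24 h at 37 °C to TSB containing 0.24–125 mg/L compound. Cells were detached in 0.5% saponin by 1 min vortexing, serially diluted and plated on Columbia (S. aureus) or MacConkey (P. aeruginosa) agar, 37 °C, 24 h. Read-out was mean CFU/mm² ± SEM; HA area was measured by X-ray tomography.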

[7] = tested on: Staphylococcus aureus; test: Antibacterial activity against methicillin-resistant Staphylococcus aureus MR4-CIPS planktonic cells at 5 mg after 24 hrs by disc diffusion test; set-up: dose or concentration left out as unconfirmed; details: read-out: DIZ
[8] = tested on: Staphylococcus aureus; test: Antibacterial activity against methicillin-sensitive Staphylococcus aureus isolate 3 planktonic cells after 24 hrs by microdilution assay; assay type: functional; details: isolate 3, 24 h; outline: as §1
[9] = tested on: Aggregatibacter actinomycetemcomitans; test: Antibiofilm activity against Aggregatibacter actinomycetemcomitans D7S-1 serotype A at 5 mg after 24 hrs by disc diffusion assay; assay type: functional; details: read-out: DIZ
[10] = tested on: Aggregatibacter actinomycetemcomitans; test: Antibiofilm activity against Aggregatibacter actinomycetemcomitans infected in jawbone peri-implant osteomyelitis Sprague-Dawley rat model assessed as bacterial count in bone per gram at 10 mg/kg, ip administered 3 times per week measured after 1 week post pharmacotherapy relative to control; assay type: functional
Outline: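 Rats carried two titanium implants each, preinoculated with A. actinomycetemcomitans D7S-1 biofilm (10^9 CFU), placed bilaterally in palatal bone. One week after surgery, randomized groups received i.p. doses in sterile saline; the negative control was endotoxin-free saline. One week after treatment, 1 cm² peri-implant tissue and bone were homogenized in 0.5% saponin, serially diluted 10-fold and spread-plated on modified TSB (37 °C, 5% CO2, 48 h). Read-out was CFU/g and mean log10 reduction; analysts were blinded.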

[11] = tested on: Staphylococcus aureus; test: Antibacterial activity against methicillin-sensitive Staphylococcus aureus isolate 2 planktonic cells after 24 hrs by microdilution assay; assay type: functional; details: isolate 2, 24 h; outline: as §1
[12] = tested on: Staphylococcus aureus; test: Antibacterial activity against methicillin-sensitive Staphylococcus aureus isolate 6 planktonic cells at 5 mg after 24 hrs by disc diffusion test; set-up: dose or concentration left out as unconfirmed; details: isolate 6, 24 h, read-out: DIZ
[13] = tested on: Staphylococcus aureus; test: Antibacterial activity against methicillin-sensitive Staphylococcus aureus isolate 3 planktonic cells at 5 mg after 24 hrs by disc diffusion test; set-up: dose or concentration left out as unconfirmed; details: isolate 3, 24 h, read-out: DIZ
[14] = tested on: Staphylococcus aureus; test: Antibacterial activity against methicillin-sensitive Staphylococcus aureus isolate 4 planktonic cells at 5 mg after 24 hrs by disc diffusion test; set-up: dose or concentration left out as unconfirmed; details: isolate 4, 24 h, read-out: DIZ
[15] = tested on: Pseudomonas aeruginosa; test: Bactericidal activity against Pseudomonas aeruginosa ATCC 15442 biofilm using hydroxyapatite as substrate assessed as reduction in colony forming units at 8 ug/ml at pH 4.8 to 7.4 after 24 hrs; assay type: functional
[16] = tested on: Staphylococcus aureus; test: Antibacterial activity against methicillin-sensitive Staphylococcus aureus isolate 6 planktonic cells after 24 hrs by microdilution assay; assay type: functional; details: isolate 6, 24 h; outline: as §1
[17] = tested on: Staphylococcus aureus; test: Antibacterial activity against methicillin-sensitive Staphylococcus aureus isolate 2 planktonic cells at 5 mg after 24 hrs by disc diffusion test; set-up: dose or concentration left out as unconfirmed; details: isolate 2, 24 h, read-out: DIZ
[18] = tested on: Staphylococcus aureus; test: Antibiofilm activity against Staphylococcus aureus ATCC 6538 assessed as CFU counts at 200 ug/mL pretreated with HA for 24 hrs followed by organism inoculation measured after 24 hrs (reference value: 8.1 x 10^10CFU); assay type: functional
[19] = tested on: Staphylococcus aureus; test: Antibacterial activity against methicillin-sensitive Staphylococcus aureus ATCC 6538 planktonic cells after 24 hrs by microdilution assay; assay type: functional; details: ATCC 6538, 24 h; outline: as §1
[20] = tested on: Staphylococcus aureus; test: Antibiofilm activity against Staphylococcus aureus ATCC 6538 assessed as CFU counts at 400 ug/mL pretreated with HA for 24 hrs followed by organism inoculation measured after 24 hrs (reference value: 8.1 x 10^10CFU); assay type: functional
[21] = tested on: Aggregatibacter actinomycetemcomitans; test: Antibiofilm activity against Aggregatibacter actinomycetemcomitans D7S-1 serotype A after 24 hrs by microdilution assay; assay type: functional
[22] = tested on: Staphylococcus aureus; test: Antibacterial activity against methicillin-sensitive Staphylococcus aureus isolate 1 planktonic cells after 24 hrs by microdilution assay; assay type: functional; details: isolate 1, 24 h; outline: as §1
[23] = tested on: Staphylococcus aureus; test: microbe, parasite or virus in culture; set-up: dose or concentration left out as unconfirmed; details: ATCC 6538, 24 h, read-out: DIZ
[24] = tested on: Staphylococcus aureus; test: Antibacterial activity against methicillin-resistant Staphylococcus aureus MR4-CIPS planktonic cells after 24 hrs by microdilution assay; assay type: functional
Outline: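 Broth microdilution: 100 µL of 1 × 10^5 CFU/mL inoculum with graded compound concentrations, read at 580 nm before and after 24 h at 37 °C with shaking to prevent biofilm formation. Relative cell number is taken against medium + microbes controls, with 1% DMSO in the ciprofloxacin control. Growth is confirmed by 48 h subculture in fresh medium and by plating. MIC is expressed as parent-antibiotic equivalents.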

[25] = tested on: Staphylococcus aureus; test: Bactericidal activity against Staphylococcus aureus ATCC 6538 biofilm using hydroxyapatite as substrate assessed as reduction in colony forming units at 0.24 to 250 ug/ml after 24 hrs; assay type: functional
[26] = tested on: Staphylococcus aureus; test: Antibiofilm activity against Staphylococcus aureus ATCC 6538 assessed as reduction in bacterial adherence to HA at 0.24 to 7.8 ug/ml pretreated with HA for 24 hrs followed by organism inoculation measured after 24 hrs; assay type: functional
Outline: (§2)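 HA spherules (final 10 mg/mL) in TSB were preincubated 24 h at 37 °C with shaking with compound (final 0.12–250 mg/L), then pelleted and the supernatant discarded. They were inoculated with 1 mL S. aureus at 10^5 CFU/mL. A580 was read at 0 and 24 h (37 °C, shaking) against controls without spherules and spherules without compound; spherules were also plated for CFU.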

[27] = tested on: Staphylococcus aureus; test: Antibiofilm activity against Staphylococcus aureus ATCC 6538 assessed as reduction in bacterial adherence to HA at 15.6 to 250 ug/ml pretreated with HA for 24 hrs followed by organism inoculation measured after 24 hrs; assay type: functional; outline: as §2

## O=C(O)c1cn(C2CC2)c2cc(N3CCNCC3)c(F)cc2c1=O [CIPROFLOXACIN]
[1]
  MIC: 1 µg/mL (≈ 3.02 µM)
[2]
  MIC: 0.5 µg/mL (≈ 1.51 µM)
[3]
  zone of inhibition: 25 to 40 mm
[4]
  Activity: Active
[5]
  zone of inhibition: 25 to 40 mm
[6]
  MBIC90: 8 µg/mL
[7]
  zone of inhibition: 25 to 40 mm
[8]
  MIC: 0.25 µg/mL (≈ 0.754 µM)
[9]
  zone of inhibition at 5000 µg/disc: > 40 mm
[10]
  Activity: 90%
[11]
  MIC: 0.25 µg/mL (≈ 0.754 µM)
[12]
  zone of inhibition: 25 to 40 mm
[13]
  zone of inhibition: 25 to 40 mm
[14]
  zone of inhibition: 25 to 40 mm
[15]
  Activity: inactive
[16]
  MIC: 1 µg/mL (≈ 3.02 µM)
[17]
  zone of inhibition: 25 to 40 mm
[18]
  Activity: Active
[19]
  MIC: 1 µg/mL (≈ 3.02 µM)
[20]
  Activity: Active
[21]
  MIC90: 2 µg/mL (≈ 6.04 µM)
[22]
  MIC: 1 µg/mL (≈ 3.02 µM)
[23]
  zone of inhibition: 25 to 40 mm
[24]
  MIC: 1 µg/mL (≈ 3.02 µM)

## O=C(O)c1cn(C2CC2)c2cc(N3CCN(C(=O)c4ccc(CC(P(=O)(O)O)P(=O)(O)O)cc4)CC3)c(F)cc2c1=O
[1]
  MIC: 62.5 µg/mL (≈ 100 µM)
[2]
  MIC: 7.8 µg/mL (≈ 12.5 µM)
[25]
  Activity: inactive
[8]
  MIC: 15.6 µg/mL (≈ 25 µM)
[11]
  MIC: 31.2 µg/mL (≈ 50 µM)
[16]
  MIC: 15.6 µg/mL (≈ 25 µM)
[26]
  Activity: inactive
[19]
  MIC: 62.5 µg/mL (≈ 100 µM)
[27]
  Activity: inactive
[22]
  MIC: 31.2 µg/mL (≈ 50 µM)
